The values that follow come from ChEMBL document CHEMBL3994624, “Antimalarial Pyrido[1,2-a]benzimidazoles: Lead Optimization, Parasite Life Cycle Stage Profile, Mechanistic Evaluation, Killing Kinetics, and in Vivo Oral Efficacy in a Mouse Model” (J Med Chem, 2017).

Data set [1] concerns Ferriprotoporphyrin IX. Nature of the data set: Inhibition of beta hematin formation in ring stage of chloroquine-sensitive Plasmodium falciparum NF54 assessed as increase in free heme level after 36 hrs by UV-vis spectra analysis. The essentials: (§1)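 Synchronized ring-stage parasites treated with increasing drug concentrations, then cellular fractionation. Free haem and haemozoin quantified as iron (fg/cell) and compared with untreated control; significance by p-values; parasite survival overlaid.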

A short description of data set [2]: Selectivity index, ratio of IC50 for CHO cells to IC50 for chloroquine-sensitive Plasmodium falciparum NF54. Type of data set: toxicity. Particulars: hamster, read-out: Ratio IC50. The essentials:
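Selectivity index = IC50 CHO / IC50 PfNF54.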

Data set [3] in a line: Metabolic stability in human liver microsomes assessed as compound remaining at 1 uM in presence of NADPH after 30 mins by LC-MS/MS analysis. Particulars: read-out: Stability. Type of data set: ADME, microsome. The essentials: (§2)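 Mouse and human liver microsomes; % compound remaining after 30 min.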
(Liver microsomes are vesicles of endoplasmic reticulum, rich in cytochrome P450 enzymes.)

The test system of data set [4] is Plasmodium falciparum. Nature of the data set: Ratio of IC50 for chloroquine-sensitive Plasmodium falciparum NF54 early 2/3 stage gametocytes to IC50 for chloroquine-sensitive Plasmodium falciparum NF54 late 4/5 stage gametocytes. The data set is classed as functional. The essentials:
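Early (stage II/III) and late (stage IV/V) gametocytes tested in parallel luciferase reporter assays; stage preference = EG IC50/LG IC50.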

Data set [5] concerns Ferriprotoporphyrin IX. Nature of the data set: Inhibition of beta hematin formation in water/NP40/DMSO solution after 5 hrs.
Another data set concerns CHO. Nature of the data set: Cytotoxicity against CHO cells after by MTT assay. The note with it: Cricetulus griseus. The data set is classed as cell-based. In general terms: Tetrazolium assays rely on reduction of a dye to a coloured formazan, in cell work by metabolically active cells.
Data set [6] concerns Ferriprotoporphyrin IX. Briefly: Inhibition of beta hematin formation in ring stage of chloroquine-sensitive Plasmodium falciparum NF54 assessed as decrease in haemozoin level after 36 hrs by UV-vis spectra analysis. Summed up:
as §1

In data set [7] the test system is Plasmodium falciparum. Briefly: Anti-plasmodial activity against chloroquine-sensitive Plasmodium falciparum NF54 by [3H]-hypoxanthine incorporation assay. Type of data set: functional. Summed up:
(§3)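 P. falciparum asexual blood-stage growth inhibition by [3H]hypoxanthine incorporation; chloroquine and artesunate run as reference drugs in every experiment; IC50 given as mean of ≥2 independent experiments.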

Data set [8] has as its system Plasmodium falciparum. Nature of the data set: Anti-plasmodial activity against chloroquine-sensitive Plasmodium falciparum NF54 late 4/5 stage gametocytes assessed as reduction in ATP levels after 24 hrs by BacTiter-Glo reagent based bioluminescence assay. The data set is classed as functional. Particulars: NF54, 24 h.
A further data set deals with Huh-7. Nature of the data set: Cytotoxicity against human HuH7 cells at 1 to 10 uM after 48 hrs by Alamarblue assay. The data set is classed as cell-based. Particulars: huh-7, 48 h. In general terms: The colour change of resazurin is a common sign of viable cells or microbes.
For data set [9], the system named is Plasmodium falciparum. Briefly: Anti-plasmodial activity against multidrug resistant Plasmodium falciparum K1 by [3H]-hypoxanthine incorporation assay. The data set is classed as functional. The essentials: as §3
Data set [10] can be described thus: Metabolic stability in Balb/c mouse liver microsomes assessed as compound remaining at 1 uM in presence of NADPH after 30 mins by LC-MS/MS analysis. Type of data set: ADME, microsome. Particulars: read-out: Stability. Summed up:
as §2

The subject of data set [11] is Plasmodium berghei. Briefly: Antimalarial activity against GFP-fused Plasmodium berghei ANKA infected in mouse assessed as reduction in parasitemia at 10 mg/kg, po administered once daily for 4 days by flow cytometry relative to control. Type of data set: functional. Further details: scale not given: the % may be the effect or the level left. The essentials: (§4)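 P. berghei-infected mice, 3 per group. Compound formulated in 90/10 Tween80/ethanol (v/v), diluted 10-fold with water, given orally once daily at 4, 24, 48 and 72 h post-infection. Outcomes: % parasitemia reduction versus untreated control, mean survival days, and cured/infected. Mice with <40% reduction euthanized on day 4.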

The test system of data set [12] is Plasmodium berghei. Briefly: Antimalarial activity against GFP-fused Plasmodium berghei ANKA infected in mouse assessed as protection against parasitemia at 3 mg/kg, po administered once daily for 4 days measured 30 days post infection by light microscopy. Type of data set: functional, organism-based. The essentials:
as §4

Data set [13] can be described thus: Kinetic solubility of the compound in FaSSIF at pH 6.5 after 2 hrs by shake flask method. Type of data set: physicochemical. Particulars: read-out: Kinetic_solubility.
For data set [14], the system named is Mus musculus. Nature of the data set: AUC (0 to infinity) in C57/Bl6 mouse at 2.5 mg/kg, iv by LC-MS method. Particulars: in vivo. The data set is classed as ADME, organism-based. Also on record: dose 2.5 mg/kg, time infinity, route intravenous. The essentials:
(§5)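 Mice (n=3) given a single intravenous dose of 2.5 mg/kg in dimethylacetamide:polyethylene glycol:propylene glycol/ethanol (4:1) at 1:3:6; 24 h sampling. Parameters were fitted by nonlinear mixed-effects two-compartment model with first-order elimination.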

Data set [15] has as its system Plasmodium berghei. Briefly: Antimalarial activity against GFP-fused Plasmodium berghei ANKA infected in mouse assessed as reduction in parasitemia at 30 mg/kg, po administered once daily for 4 days by flow cytometry relative to control. The data set is classed as functional. Also on record: scale not given: the % may be the effect or the level left. Summed up: as §4

For data set [16], the system named is Plasmodium berghei. Briefly: Antimalarial activity against GFP-fused Plasmodium berghei ANKA infected in mouse assessed as reduction in parasitemia at 50 mg/kg, po administered once daily for 4 days by flow cytometry relative to control. The data set is classed as functional. Also on record: scale not given: the % may be the effect or the level left. The essentials:
as §4

The subject of data set [17] is Plasmodium berghei. Briefly: Antimalarial activity against GFP-fused Plasmodium berghei ANKA infected in mouse assessed as mouse mean survival days at 3 mg/kg, po administered once daily for 4 days. Type of data set: functional. Summed up: (§6)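 P. berghei-infected mice (n=3 per dose) dosed orally once daily on 4 consecutive days at 4, 24, 48 and 72 h after infection; compound in 90/10 Tween80/ethanol (v/v) diluted 10-fold with water. Read-outs were % parasitemia reduction, mean survival time in days and cure; mice with <40% parasitemia reduction euthanized on day 4.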

A short description of data set [18]: Volume of distribution in C57/Bl6 mouse at 2.5 mg/kg, iv by LC-MS method. Particulars: in vivo. Type of data set: ADME, organism-based. The essentials: as §5
Data set [19] is described as follows: Oral bioavailability in C57/Bl6 mouse at 10 mg/kg administered via gavage by LC-MS method. Type of data set: ADME, organism-based. Particulars: in vivo. The essentials:
(§7)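 Mice (n=3) given a single oral dose of 10 mg/kg as a suspension in […] HPMC; plasma sampled over 24 h. Parameters were estimated by nonlinear mixed-effects modelling with a two-compartment disposition model, first-order absorption and elimination.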

Data set [20] concerns Plasmodium berghei. Briefly: Antimalarial activity against GFP-fused Plasmodium berghei ANKA infected in mouse assessed as mouse mean survival days at 50 mg/kg, po administered once daily for 4 days. The data set is classed as functional. The essentials:
as §6

The test system of data set [21] is Plasmodium berghei. Nature of the data set: Antimalarial activity against GFP-fused Plasmodium berghei ANKA infected in mouse assessed as protection against parasitemia at 50 mg/kg, po administered once daily for 4 days measured 30 days post infection by light microscopy. Type of data set: functional, organism-based. The essentials: as §4
In data set [22] the test system is Plasmodium berghei. Briefly: Antimalarial activity against GFP-fused Plasmodium berghei ANKA infected in mouse assessed as mouse mean survival days at 30 mg/kg, po administered once daily for 4 days. Type of data set: functional. The essentials: as §6
The subject of data set [23] is Plasmodium berghei. Briefly: Antimalarial activity against GFP-fused Plasmodium berghei ANKA infected in mouse assessed as protection against parasitemia at 10 mg/kg, po administered once daily for 4 days measured 30 days post infection by light microscopy. The data set is classed as functional, organism-based. Summed up:
as §4

Data set [24] is described as follows: Half life in C57/Bl6 mouse at 2.5 mg/kg, iv by LC-MS method. The data set is classed as ADME, organism-based. The note with it: in vivo. Summed up: as §5
A short description of data set [25]: Tmax in C57/Bl6 mouse at 10 mg/kg, po administered via gavage by LC-MS method. The data set is classed as ADME, organism-based. Particulars: in vivo. The essentials:
as §7

In data set [26] the test system is Plasmodium berghei. Briefly: Antimalarial activity against GFP-fused Plasmodium berghei ANKA infected in mouse assessed as reduction in parasitemia at 3 mg/kg, po administered once daily for 4 days by flow cytometry relative to control. The data set is classed as functional. Further details: scale not given: the % may be the effect or the level left. The essentials:
as §4

A short description of data set [27]: Clearance in C57/Bl6 mouse at 2.5 mg/kg, iv by LC-MS method. Type of data set: ADME, organism-based. Particulars: in vivo. The essentials: as §5
Data set [28] is described as follows: Cmax in C57/Bl6 mouse at 10 mg/kg, po administered via gavage by LC-MS method. Type of data set: ADME, organism-based. Also on record: dose 10 mg/kg, route oral. The note with it: in vivo. Summed up:
as §7

Data set [29] in a line: Half life in C57/Bl6 mouse at 10 mg/kg, po administered via gavage by LC-MS method. The data set is classed as ADME, organism-based. Particulars: in vivo. The essentials:
as §7

Data set [30] has as its system Mus musculus. Briefly: AUC (0 to infinity) in C57/Bl6 mouse at 10 mg/kg, po administered via gavage by LC-MS method. Also on record: dose 10 mg/kg, route oral, time infinity. The data set is classed as ADME, organism-based. Particulars: in vivo. The essentials: as §7
The subject of data set [31] is Plasmodium berghei. Briefly: Antimalarial activity against GFP-fused Plasmodium berghei ANKA infected in mouse assessed as mouse mean survival days at 10 mg/kg, po administered once daily for 4 days. Type of data set: functional. The essentials:
as §6

The subject of data set [32] is Plasmodium falciparum. Briefly: Anti-plasmodial activity against chloroquine-sensitive Plasmodium falciparum NF54 late 4/5 stage gametocytes after 48 hrs by luciferin-luciferase reaction based bioluminescence assay. The data set is classed as functional. The note with it: NF54, 48 h.

Values after ≈ are worked out from the molar mass of the structure shown. Active and inactive are the calls of the source.

With `CCNCCNc1cc(-c2ccc(Cl)c(Cl)c2)c(C#N)c2nc3ccccc3n12`, the inhibition result in the data set with Ferriprotoporphyrin IX [1] and in the data set on Ferriprotoporphyrin IX [6] was “Dose-dependent effect” each time. Moreover, the selectivity ratio in data set [2] was determined as 14. Moreover, the remaining at 0.5 h, 1 µM in data set [3] worked out at 60%; in [10], 65%. The “Ratio IC50” value in the data set on Plasmodium falciparum [4] was 1.2. Also, the IC50 with Ferriprotoporphyrin IX [5] is less than 45000 nM; with CHO, 1550 nM; in the data set on Plasmodium falciparum [7] it was 110 nM; with Plasmodium falciparum [8] it was 590 nM; with Plasmodium falciparum [9], 120 nM. In the data set on Huh-7, the Activity result is given as “Non-Toxic”.

Turning to `CCNCCNc1cc(-c2ccc(C(F)(F)F)cc2)c(C#N)c2nc3cc(Cl)cc(Cl)c3n12`, the Activity in the data set with Plasmodium berghei [11] is reported as 99.4%; with Plasmodium berghei [15], 99.4%; in the data set on Plasmodium berghei [16] it was 98%; in the data set with Plasmodium berghei [26], 99.4%; in the data set with Huh-7 it was “Non-Toxic”. In addition, the selectivity ratio in data set [2] was found to be 431. Besides, the remaining at 0.5 h, 1 µM in [3] and in data set [10] was 87% each time. Moreover, the outcome with Plasmodium berghei [12] and with Plasmodium berghei [23] was inactive. For the same compound, in data set [13], the solubility kinetic at 2 h is 20 µM (≈ 9.85 µg/mL). Besides, the AUC came out at 9.52 µM·h in the data set on Mus musculus [14] and 11.4 µM·h with Mus musculus [30]. In addition, the “Ratio IC50” value in the data set on Plasmodium falciparum [4] is given as 1.2. For the same compound, the MSD in the data set on Plasmodium berghei [17] is 16 days; in the data set on Plasmodium berghei [20], 30 days; in the data set with Plasmodium berghei [22], 30 days; in the data set on Plasmodium berghei [31], 18 days. The same compound came in with a Vd in data set [18] of 19 L/kg. In data set [19], this compound registered a bioavailability of 30%. The IC50 with CHO was found to be 11200 nM; with Plasmodium falciparum [7], 30 nM; in the data set with Plasmodium falciparum [9], 40 nM; in the data set with Plasmodium falciparum [32], 1440 nM. Besides, in the data set with Plasmodium berghei [21], the outcome was Active. Further, the half-life in data set [24] and in [29] was 21 h throughout. In addition, the Tmax in data set [25] is more than 10 h. For the same compound, the clearance in data set [27] amounted to 11 mL/min/kg. Also, in [28], the highest level (Cmax) was 220 nM.

Usually IC50 stands for the concentration that inhibits the measured activity by half. Broadly, the AUC is the area under the concentration-time curve, a measure of exposure. For orientation: Vd means the apparent volume that relates the amount in the body to the concentration in plasma or blood. What is called bioavailability is dose-corrected exposure relative to a reference, in per cent. One may read the half-life as the time needed for the level to fall by half in the phase considered. As a reminder, the Tmax is the time at which the peak concentration occurs. In general, clearance refers to the rate of elimination divided by the concentration. By Cmax is commonly meant the highest concentration seen after dosing.
